Measurements reported in ChEMBL document CHEMBL1123079, “Synthesis and biological activity of a novel adenosine analogue, 3-beta-D-ribofuranosylthieno[2,3-d]pyrimidin-4-one” (1985).

Legend:
L1210 [1] = test: The concentration requiredi (cytidine+2'deoxycytidine) to inhibit the growth of L-1210 leukemic cells was evaluated; type: functional, cell-based; settings: Mus musculus
L1210 [2] = test: The concentration required to inhibit the growth of L-1210 leukemic cells was evaluated; 1E-3 to 1E-4; type: functional, cell-based; settings: Mus musculus
L1210 [3] = test: The compound was tested for inhibition of L-1210 leukemic cell growth at 10 e-4 M; type: functional, Mus musculus; design: scale not given: the % may be the effect or the level left
Method in brief: (§1)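 Murine L-1210 leukemic cells were grown in static suspension culture in Fischer's medium. Test compound was added at 5 × 10^-5 or 10^-4 M alone. Initial growth rate is the rate of increase in cell number over the first 24 h of incubation, expressed as % of untreated control. Values are mean (±SD), n = 5.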

L1210 [4] = test: The compound was tested for inhibition of L-1210 leukemic cell growth at 5 x 10 e-5 M along with 10e-5 M adenine.; type: functional, Mus musculus; design: scale not given: the % may be the effect or the level left
Method in brief: (§2)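 L-1210 cells were held in static suspension in Fischer's medium with test compound at 5 × 10^-5 M plus either 10^-5 M adenine or 10^-5 M adenosine. Cell numbers were counted, and the rate of increase over the first 24 h was taken as the initial growth rate, given as % of untreated control. Values are means, n = 2.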

L1210 [5] = test: The compound was tested for inhibition of L-1210 leukemic cell growth at 10 e-4 M along with 10e-5 M adenosine.; type: functional, Mus musculus; design: scale not given: the % may be the effect or the level left
Method in brief: (§3)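 Static suspension cultures of murine L-1210 leukemic cells were grown in Fischer's medium with test compound at 10^-4 M plus 10^-5 M adenine or 10^-5 M adenosine. Read-out was the initial growth rate, the increase in cell number during the first 24 h of incubation, relative to untreated control cells (%).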

L1210 [6] = test: The compound was tested for inhibition of L-1210 leukemic cell growth at 10 e-4 M along with 10e-5 M adenine.; type: functional, Mus musculus; design: scale not given: the % may be the effect or the level left; method in brief: as §3
L1210 [7] = test: The compound was tested for inhibition of L-1210 leukemic cell growth at 5 x 10 e-5 M; type: functional, Mus musculus; design: scale not given: the % may be the effect or the level left; method in brief: as §1
L1210 [8] = test: The compound was tested for inhibition of L-1210 leukemic cell growth at 5 x 10 e-5 M along with 10e-5 M adenosine.; type: functional, Mus musculus; design: scale not given: the % may be the effect or the level left; method in brief: as §2
L1210 [9] = test: The concentration required to inhibit the growth of L-1210 leukemic cells was evaluated; 1E-4 to 1E-5; type: functional, cell-based; settings: Mus musculus
L1210 [10] = test: The concentration required (hypoxanthine+uridine) to inhibit the growth of L-1210 leukemic cells was evaluated; 2E-4 to 2E-5; type: functional, cell-based; settings: Mus musculus
L1210 [11] = test: The concentration required to inhibit the growth of L-1210 leukemic cells was evaluated; 1E-4 to 5E-4; type: functional, cell-based; settings: Mus musculus

With `Nc1ccn([C@@H]2O[C@H](CO)[C@@H](O)[C@H]2O)c(=O)n1` the Concentration (L1210 [1]) was 100 µM and the Concentration (L1210 [2]) was 1 mM.

Work on `O=c1c2ccsc2ncn1C1O[C@H](CO)[C@@H](O)[C@H]1O` (some centres not stated) yielded a Control (L1210 [3]) of 16%, a Control (L1210 [4]) of 52% and a Control (L1210 [5]) of 50%. The Control (L1210 [6]) was 25%, the Control (L1210 [7]) was 32% and the Control (L1210 [8]) was 57%.

In the case of `O=c1ccn([C@@H]2O[C@H](CO)[C@@H](O)[C@H]2O)c(=O)[nH]1`, the Concentration (L1210 [2]) is reported as 1 mM.

`Cc1cn([C@H]2C[C@H](O)[C@@H](CO)O2)c(=O)[nH]c1=O` gave a Concentration (L1210 [9]) of 100 µM and a Concentration (L1210 [10]) of 200 µM.

`Nc1ccn([C@H]2C[C@H](O)[C@@H](CO)O2)c(=O)n1` showed a Concentration (L1210 [11]) of 100 µM.
